Data as given in ChEMBL document CHEMBL4819061, “New bioactive 5-arylcarboximidamidopyrazolo[3,4-c]pyridines: Synthesis, cytotoxic activity, mechanistic investigation and structure-activity relationships” (Eur J Med Chem, 2021).
pIC50: −log10 of the molar value. Counter-ions that a name gives are not always drawn. One block for each compound: values may come before it. The source made the active and inactive calls. The rule behind the calls is not given here.

How the values were obtained:
MDA-MB-231 = assay: Cytotoxicity against human MDA-MB-231 cells assessed as reduction in cell viability incubated for 72 hrs by MTT assay; assay type: functional, cell-based; settings: MDA-MB-231, 72 h
Summary of the method: (§1)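 Cancer lines (MDA-MB-231, HT-1080, PC-3) were grown in DMEM with 10% FBS and penicillin/streptomycin at 37 °C in 5% CO₂. About 5000 cells/well adhered overnight, then serial compound dilutions were added for 72 h, with matching DMSO dilutions (0.5–0.0008% v/v) as controls. MTT (1 mg/ml final, serum-free phenol-red-free DMEM) ran 4 h, was solubilised in 2-propanol, and OD read at 550 nm (ref 690). IC50 is the concentration halving OD versus untreated, mean of three independent experiments.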

HT-1080 [1] = assay: Cytotoxicity against human HT-1080 cells assessed as reduction in cell viability incubated for 72 hrs by MTT assay; assay type: functional, cell-based; settings: HT-1080, 72 h; summary of the method: as §1
PC-3 = assay: Cytotoxicity against human PC-3 cells assessed as reduction in cell viability incubated for 72 hrs by MTT assay; assay type: functional, cell-based; settings: PC-3, 72 h; summary of the method: as §1
AG1523 = assay: Cytotoxicity against human AG01523 cells assessed as reduction in cell viability incubated for 72 hrs by MTT assay; assay type: cell-based; settings: AG1523, 72 h
HT-1080 [2] = assay: Induction of cell cycle arrest in human HT1080 cells assessed as accumulation at G0/G1 phase at 2 uM incubated for 24 hrs by RNase/PI staining based flow cytometric analysis (reference value: 32.86 %); assay type: functional
HT-1080 [3] = assay: Induction of cell cycle arrest in human HT1080 cells assessed as accumulation at S phase at 2 uM incubated for 24 hrs by RNase/PI staining based flow cytometric analysis (reference value: 19.59 %); assay type: functional
HT-1080 [4] = assay: Induction of cell cycle arrest in human HT1080 cells assessed as accumulation at G2/M phase at 2 uM incubated for 24 hrs by RNase/PI staining based flow cytometric analysis (reference value: 47.55 %); assay type: functional
HT-1080 [5] = assay: Induction of cell cycle arrest in human HT1080 cells assessed as accumulation at sub-diploid phase at 2 uM incubated for 24 hrs by RNase/PI staining based flow cytometric analysis (reference value: 5.36 %); assay type: functional
HT-1080 [6] = assay: Inhibition of ERK phosphorylation in human HT-1080 cells at 20 uM after 15 mins by Western blotting analysis
HT-1080 [7] = assay: Induction of apoptosis in human HT-1080 cells assessed as increase in PARP cleavage at 2 uM after 24 hrs by Western blotting analysis
[8] = target: RAC-alpha serine/threonine-protein kinase (Homo sapiens) (UniProt P31749); assay: Inhibition of AKT phosphorylation at Ser473 residue in human HT-1080 cells at 20 uM after 15 mins by Western blotting analysis; settings: time 15.0 min
Chain of RAC-alpha serine/threonine-protein kinase (Homo sapiens) (P31749 whole entry): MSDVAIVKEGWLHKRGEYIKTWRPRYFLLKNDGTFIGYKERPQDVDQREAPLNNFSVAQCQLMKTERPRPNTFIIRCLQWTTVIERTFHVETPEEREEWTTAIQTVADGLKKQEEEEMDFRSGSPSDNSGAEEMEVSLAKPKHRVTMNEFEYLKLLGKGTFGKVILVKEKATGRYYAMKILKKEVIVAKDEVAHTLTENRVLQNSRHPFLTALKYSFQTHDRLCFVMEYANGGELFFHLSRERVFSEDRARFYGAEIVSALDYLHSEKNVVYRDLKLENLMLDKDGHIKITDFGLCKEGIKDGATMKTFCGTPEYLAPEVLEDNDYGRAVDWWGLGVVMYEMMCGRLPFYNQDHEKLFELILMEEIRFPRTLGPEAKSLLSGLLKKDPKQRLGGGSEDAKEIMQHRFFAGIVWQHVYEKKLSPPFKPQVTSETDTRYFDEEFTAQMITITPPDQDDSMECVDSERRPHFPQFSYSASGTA

Compound: COc1ccc(Cn2nc(-c3ccccc3)c3cc(C(=N)Nc4cccc(C(F)(F)F)c4)nc(N4CCOCC4)c32)cc1
pIC50 (MDA-MB-231): < 4.30

Compound: N=C(Nc1cccc(C(F)(F)F)c1)c1cc2cn[nH]c2cn1
pIC50 (MDA-MB-231): < 4.30
pIC50 (HT-1080 [1]): 4.44
pIC50 (PC-3): < 4.30

Compound: N=C(Nc1cccc(C(F)(F)F)c1)c1cc2c(-c3ccccc3)n[nH]c2c(NC2CCCCC2)n1
pIC50 (MDA-MB-231): 4.61
pIC50 (HT-1080 [1]): 4.67
pIC50 (PC-3): 4.60

Compound: COc1ccc(Cn2ncc3cc(C(=N)Nc4ccccc4)ncc32)cc1
pIC50 (MDA-MB-231): 4.46
pIC50 (HT-1080 [1]): 4.59
pIC50 (PC-3): 4.44

Compound: N=C(Nc1cccc(C(F)(F)F)c1)c1cc2c(-c3ccccc3)n[nH]c2cn1
pIC50 (MDA-MB-231): 4.65
pIC50 (HT-1080 [1]): 4.61
pIC50 (PC-3): 4.70

Compound: Cn1ncc2cc(C(=N)Nc3ccccc3)ncc21
pIC50 (MDA-MB-231): < 4.30

Compound: Cn1ncc2cc(C(=N)Nc3cccc(C(F)(F)F)c3)ncc21
pIC50 (MDA-MB-231): < 4.30
pIC50 (HT-1080 [1]): 4.47
pIC50 (PC-3): < 4.30

Compound: COc1ccc(Cn2cc3cc(C(=N)Nc4ccccc4)ncc3n2)cc1
pIC50 (MDA-MB-231): 5.82
pIC50 (HT-1080 [1]): 5.95
pIC50 (PC-3): 5.69
pIC50 (AG1523): 4.49
Percentage of cells in G0/G1 phase (HT-1080 [2]): 56.57%
Activity (HT-1080 [3]): 7.35%
Activity (HT-1080 [4]): 36.07%
Percent of cells in sub-diploid (sub-G1) phase (HT-1080 [5]): 24.06%
inhibition (HT-1080 [6]): inactive
Activity (HT-1080 [7]): Active

Compound: N=C(Nc1ccccc1)c1cc2c(-c3ccccc3)n[nH]c2c(N2CCOCC2)n1
pIC50 (MDA-MB-231): 5.17
pIC50 (HT-1080 [1]): 5.32
pIC50 (PC-3): 5.17

Compound: CN1CCN(c2ccc(NC(=N)c3cc4c(-c5ccccc5)nn(C)c4cn3)cc2)CC1
pIC50 (MDA-MB-231): 5.31
pIC50 (HT-1080 [1]): 5.85
pIC50 (PC-3): 5.23
pIC50 (AG1523): 4.98

Compound: COc1ccc(Cn2ncc3cc(C(=N)Nc4cccc(C(F)(F)F)c4)ncc32)cc1
pIC50 (MDA-MB-231): 4.53
pIC50 (HT-1080 [1]): 4.60
pIC50 (PC-3): 4.56

Compound: Cn1cc2cc(C(=N)Nc3cccc(C(F)(F)F)c3)ncc2n1
pIC50 (MDA-MB-231): < 4.30

Compound: COc1ccc(Cn2nc(-c3ccccc3)c3cc(C(=N)Nc4ccccc4)nc(N4CCOCC4)c32)cc1
pIC50 (MDA-MB-231): 4.67
pIC50 (HT-1080 [1]): 5.21
pIC50 (PC-3): 4.79

Compound: COc1cc(Nc2nc(C(=N)Nc3cccc(C(F)(F)F)c3)cc3c(-c4ccccc4)n[nH]c23)cc(OC)c1OC
pIC50 (MDA-MB-231): 5.12
pIC50 (HT-1080 [1]): 5.17
pIC50 (PC-3): 4.86

Compound: CN1CCN(c2ccc(NC(=N)c3cc4c(-c5ccccc5)n[nH]c4c(N4CCOCC4)n3)cc2)CC1
pIC50 (MDA-MB-231): 5.41
pIC50 (HT-1080 [1]): 5.25
pIC50 (PC-3): 5.08

Compound: Cn1cc2cc(C(=N)Nc3ccccc3)ncc2n1
pIC50 (MDA-MB-231): < 4.30

Compound: COc1cccc2c1C(=O)c1c(O)c3c(c(O)c1C2=O)C[C@@](O)(C(=O)CO)C[C@@H]3O[C@H]1C[C@H](N)[C@H](O)[C@H](C)O1 [DOXORUBICIN HYDROCHLORIDE]
pIC50 (MDA-MB-231): 6.72
pIC50 (HT-1080 [1]): 8.10
pIC50 (PC-3): 6.42
pIC50 (AG1523): 6.40

Compound: COc1ccc(Cn2nc(-c3ccccc3)c3cc(C(=N)Nc4cccc(C(F)(F)F)c4)ncc32)cc1
pIC50 (MDA-MB-231): < 4.30
pIC50 (HT-1080 [1]): 4.33
pIC50 (PC-3): < 4.30

inhibition [8]: inactive
Compound: COc1ccc(Cn2nc(-c3ccccc3)c3cc(C(=N)Nc4ccccc4)nc(NC4CCCCC4)c32)cc1
pIC50 (MDA-MB-231): 5.47
pIC50 (HT-1080 [1]): 5.47
pIC50 (PC-3): 5.96
pIC50 (AG1523): 4.57

Compound: COc1ccc(Cn2ncc3cc(C(=N)Nc4ccc(N5CCN(C)CC5)cc4)ncc32)cc1
pIC50 (MDA-MB-231): 5.24
pIC50 (HT-1080 [1]): 5.28
pIC50 (PC-3): 5.21
